From PubChem
Compounds with a hit are over-represented: about 1.9% of the library has one in this group of screens.
Runt-CBFb FRET: inhibitors of human RUNX1 Runt domain binding to CBFb | Cerulean-Runt/Venus-CBFb FRET ratio 530/480, 1 h | inhibition, % at 20 µM | AID 1496 | Q01196+Q13951 | 220,000 tested, 0.46% active;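 active = inhibition over about 50% at 20 µM in the single-dose screen, limit read from the data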
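Schedule: protein complex preformed 1 h, compound exposure 1 h, room temperature, dark; test system: Cerulean-labeled Runt domain protein; amount: 100 nM per protein; buffer or medium: Tris 50 mM pH 7.5, KCl, K2SO4, 0.01% BSA; read-out: loss of energy transfer signal; detection: FRET fluorescence; controls: 5 µM unlabeled CBFb as full-inhibition high control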
RanGTP-Impb inh: inhibitors of RanGTP-importin-beta interaction, primary screen, biochemical, FRET, CFP-Ran, YFP-importin-beta, homogeneous | cell-free CFP-Ran/YFP-importin-beta FRET ratio | inhibition, % (concentration not given with the values) | 300,000 tested, 1.1% active | AID 2216;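 active = more than half of the replicate wells show a fall in the fluorescence ratio signal beyond about 16%, limit read from the data, passing the limit was not always enough; inconclusive = exactly half of the replicate wells pass the set limit; inactive = fewer than half of replicates pass the limit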
Hck-Nef inh: inhibitors of human Hck kinase activated by Nef. Recombinant Hck-YEEI plus Nef, Z-Lyte FRET kinase assay. inhibition, % at 20 µM. 220,000 tested, 0.68% active;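 active = Hck-Nef kinase inhibition above about 50%, limit read from the data; inactive = inhibition below that limit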
Target sequence (P08631 whole entry, looked up): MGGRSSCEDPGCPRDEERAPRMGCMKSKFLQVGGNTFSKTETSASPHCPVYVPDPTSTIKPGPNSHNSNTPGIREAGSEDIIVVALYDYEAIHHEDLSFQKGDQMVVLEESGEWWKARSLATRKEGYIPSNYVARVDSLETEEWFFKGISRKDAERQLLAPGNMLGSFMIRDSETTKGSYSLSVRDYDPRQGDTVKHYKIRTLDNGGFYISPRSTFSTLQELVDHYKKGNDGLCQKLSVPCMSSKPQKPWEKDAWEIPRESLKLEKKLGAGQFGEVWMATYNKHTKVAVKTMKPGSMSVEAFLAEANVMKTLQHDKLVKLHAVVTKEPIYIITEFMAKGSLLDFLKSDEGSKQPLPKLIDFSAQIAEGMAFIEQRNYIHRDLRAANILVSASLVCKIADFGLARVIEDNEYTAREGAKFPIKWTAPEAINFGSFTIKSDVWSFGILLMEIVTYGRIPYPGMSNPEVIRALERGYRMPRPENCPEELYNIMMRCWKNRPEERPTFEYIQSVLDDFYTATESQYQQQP
Runt-SMMHC FRET: blocks binding of human RUNX1 Runt domain to CBFb-SMMHC; inhibition, % at 20 µM; Q01196+Q13951; 220,000 tested, 0.74% active; Cerulean-Runt/Venus-CBFb-SMMHC FRET ratio 530/480, 1 h;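 active = mean inhibition across duplicate retests at 20 µM reaching about 50%, limit read from the data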;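 note: inhibitors lower the FRET ratio by blocking Runt binding to CBFb-SMMHC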
Of the large screens only hits and unclear results are named; the others gave an inactive call.

CCOC(=O)c1c(N)n(Cc2ccc(OC)cc2)c2nc3ccccc3nc12	Runt-SMMHC FRET 110
Nc1c(C(=O)NCc2ccco2)c2nc3ccccc3nc2n1CCN1CCCCC1	RanGTP-Impb inh 71
O=C(CF)NC(NC(=S)Nc1ccccc1O)C(Cl)(Cl)Cl (configuration not stated)	none (no result: Runt-CBFb FRET, Runt-SMMHC FRET)
CN1CCC2(O)OCCCC2C1 (configuration not stated)	none
CCC(=NCc1cccnc1)c1c(O)n(C2CCCCC2)c(=O)[nH]c1=O	none
CCOC(=O)c1c(NS(=O)(=O)c2ccccc2)n(CCCOC)c2nc3ccccc3nc12	RanGTP-Impb inh 106
CCN1C(=O)/C(=C\c2ccc([N+](=O)[O-])s2)C(=O)NC1=S	Hck-Nef inh 89 (no result: Runt-CBFb FRET, RanGTP-Impb inh)
O=C(N/N=C/c1c(O)n(Cc2ccc(F)cc2)c(=O)[nH]c1=O)c1ccccc1	none
COc1ccc(NC(=O)c2cn(CCC#N)nc2-c2ccc(OC)c(OC)c2)cc1	none (no result: Runt-CBFb FRET, Hck-Nef inh, Runt-SMMHC FRET)
COCCOC(=O)c1c(N)n(Cc2ccco2)c2nc3ccccc3nc12	RanGTP-Impb inh 19 (no result: Runt-CBFb FRET)
COC(=O)c1c(N)n(Cc2ccc(OC)cc2)c2nc3ccccc3nc12	Runt-SMMHC FRET 118 (no result: RanGTP-Impb inh)
O=C(Nc1ccc(F)cc1)N1CC2CC(C1)c1cccc(=O)n1C2 (configuration not stated)	RanGTP-Impb inh 21 (no result: Runt-CBFb FRET)
O=c1[nH]c(O)c(N=Nc2cc([N+](=O)[O-])ccc2O)c(=O)[nH]1	none
CCCCn1c(=O)c(C(=O)NCc2ccco2)c(O)c2ccccc21	none
CC(C)=CCc1c(O)cc2c(c1O)C(=O)CC(c1ccc(O)cc1)O2 (configuration not stated)	none
CN(C)/C=C1/C(=O)NC(=O)N(CCNc2ncc(C(F)(F)F)cc2Cl)C1=O	Hck-Nef inh 154
CCOc1ccc(N=C2SCCCN2C)cc1	none
O=C(O)CCC(=O)NCCC1=c2ccccc2=N/C1=C\c1c(O)n(Cc2ccc(F)cc2)c(=S)[nH]c1=O	Runt-SMMHC FRET 58
C[C@H](NC(=O)N1C[C@H]2C[C@@H](C1)c1cccc(=O)n1C2)C(=O)Nc1ccc(F)c(F)c1	none (no result: Runt-CBFb FRET, Hck-Nef inh, Runt-SMMHC FRET)
Cc1c(N=Cc2c(O)n(CCc3ccc(F)cc3)c(=O)[nH]c2=O)c(=O)n(-c2ccccc2)n1C	none
Cn1c(O)c(/C=N/NC(=O)c2ccncc2)c(=O)[nH]c1=S	Runt-SMMHC FRET 71
COC(=O)OCC12CCC(O1)C1(C)C(=O)OCC21 (configuration not stated)	none
C=CCn1c(O)c(C(C)=NCCCN(C)C)c(=O)[nH]c1=O	none
CCN1C[C@]2(COC)CC[C@H](OC)[C@@]34C5C[C@H]6C(=O)C5[C@](O)(C[C@H]6OC)[C@@](O)(C(OC)C23)[C@@H]14 (some centres not stated)	none (no result: Runt-CBFb FRET, Hck-Nef inh, Runt-SMMHC FRET)
CCCNC(=O)c1c(N)n(Cc2ccc3c(c2)OCO3)c2nc3ccccc3nc12	none (no result: RanGTP-Impb inh)
C[C@]12N[C@H](Cc3ccccc31)c1ccccc12	none (no result: Runt-CBFb FRET, Hck-Nef inh, Runt-SMMHC FRET)
O=C1NC(=O)N(Cc2ccccc2)C(=O)/C1=C/c1cnc(-c2ccccc2)nc1	Hck-Nef inh 58
COc1ccc(-c2nn(CCC#N)cc2C(=O)Nc2ccc(C(C)=O)cc2)cc1[N+](=O)[O-]	none (no result: Runt-CBFb FRET, Hck-Nef inh, Runt-SMMHC FRET)
C=CCN1C(=O)/C(=C/c2ccc(Br)s2)C(=O)NC1=S	none (no result: Runt-CBFb FRET, Hck-Nef inh, Runt-SMMHC FRET)
O=C(N/N=C/c1c(O)n(-c2ccccc2)c(=O)[nH]c1=O)c1ccncc1	none
CCCCCCC(=O)N/N=C/c1c(O)n(CCCC)c(=S)[nH]c1=O	none
Clc1ccc(N2CC2c2ccncc2)cc1 (configuration not stated)	none (no result: Runt-CBFb FRET, Hck-Nef inh, Runt-SMMHC FRET)
O=C(NC(C(Cl)Cl)N1CCOCC1)c1ccccc1 (configuration not stated)	RanGTP-Impb inh 22
CC(C)c1ccc(N2C(=O)NC(=O)/C(=C/c3cnc(-c4ccccc4)nc3)C2=O)cc1	none
O=C(Nc1ccc(F)cc1)OC1CN2CCC1CC2 (configuration not stated)	none
CCCCn1c(=O)c(C(=O)NCc2ccccc2)c(O)c2ccccc21	none (no result: Runt-CBFb FRET, Hck-Nef inh, Runt-SMMHC FRET)
Cn1c(O)c(/C=N/NC(=O)c2ccncc2)c(=O)n(C)c1=S	Runt-SMMHC FRET 81
COc1ccc(N=Cc2c(O)n(-c3ccc(C)cc3)c(=O)[nH]c2=O)cc1	Runt-SMMHC FRET 64
CC(C)CCNC(=O)c1c(N)n(Cc2ccc3c(c2)OCO3)c2nc3ccccc3nc12	RanGTP-Impb inh 77
CN1CCCN(C(=O)COc2ccccc2Br)CC1	none (no result: Runt-CBFb FRET, Hck-Nef inh, Runt-SMMHC FRET)
CCCCNC(=O)c1c(N)n(CCCOC)c2nc3ccccc3nc12	RanGTP-Impb inh 106, Runt-SMMHC FRET 54
N=C1c2ccccc2CN1NC(=O)c1ccc(Br)o1	none (no result: Runt-CBFb FRET, Hck-Nef inh, Runt-SMMHC FRET)
CCC(=NCc1ccco1)c1c(O)n(C2CCCCC2)c(=O)[nH]c1=O	Runt-SMMHC FRET 102
O=S(=O)(c1ccccc1)N1CCN2CCCC2C1 (configuration not stated)	none (no result: Runt-CBFb FRET, Hck-Nef inh, Runt-SMMHC FRET)
CCCCn1c(O)c(/C=N/NC(=O)c2ccncc2)c(=O)[nH]c1=S	Runt-CBFb FRET 62, Runt-SMMHC FRET 82
CC(C)CNC(=O)c1c(N)n(Cc2ccc3c(c2)OCO3)c2nc3ccccc3nc12	Runt-SMMHC FRET 56
CNP(=O)(Oc1ccccc1)OC12CC3CC(CC(C3)C1)C2 (configuration not stated)	RanGTP-Impb inh inconclusive
Cc1ccc(-n2c(O)c(/C=N/NC(=O)c3ccncc3)c(=O)[nH]c2=O)cc1	none
CN1CC=C2C(C#N)=C(N)C(C#N)(C#N)C(c3ccncc3)C2C1 (configuration not stated)	RanGTP-Impb inh 45
COCCCNC(=O)c1c(NC(=O)c2ccco2)n(Cc2ccccc2)c2nc3ccccc3nc12	RanGTP-Impb inh 44 (no result: Runt-SMMHC FRET)
CCOP(=O)(OCC)C(O)c1ccc(N(C)C)cc1 (configuration not stated)	none
COCCCNC(=O)c1c(N)n(Cc2ccco2)c2nc3ccccc3nc12	Runt-CBFb FRET 76, RanGTP-Impb inh 72, Runt-SMMHC FRET 81
CC(=O)O[C@]1(C)C(=O)OC/C2=C/CN(C)CCC(OC(=O)[C@@](O)(C(C)O)C[C@H]1C)C2=O (some centres not stated)	none (no result: Runt-CBFb FRET, Hck-Nef inh, Runt-SMMHC FRET)
Nc1ccccc1-[n+]1c(-c2ccccc2)cc(-c2ccccc2)cc1-c1ccccc1	RanGTP-Impb inh 41
COCCNC(=O)c1c(NC(=O)c2ccc(Br)o2)n(Cc2ccccc2)c2nc3ccccc3nc12	RanGTP-Impb inh 58 (no result: Runt-SMMHC FRET)
N#Cc1c(Cl)nc(Cl)c2c1CCN(Cc1ccccc1)C2	Runt-SMMHC FRET 61
O=C1NC(=O)N(Cc2ccccc2)C(=O)/C1=C/N1CCCc2ccccc21	RanGTP-Impb inh 30
O=C(NCC(c1cccnc1)N1CCOCC1)Oc1ccccc1 (configuration not stated)	RanGTP-Impb inh inconclusive
CC(C)CNC(=O)c1c(N)n(Cc2ccco2)c2nc3ccccc3nc12	Runt-CBFb FRET 79 (no result: Runt-SMMHC FRET)
Oc1ccccc1-[n+]1c(-c2ccccc2)cc(-c2ccccc2)cc1-c1ccccc1	none (no result: Runt-CBFb FRET, Hck-Nef inh, Runt-SMMHC FRET)
CCCCCn1c(NC(=O)c2ccco2)c(C(=O)OCC)c2nc3ccccc3nc21	RanGTP-Impb inh 79, Runt-SMMHC FRET 102
COc1ccc(CCNC(=O)COC(=O)Cc2ccccc2)cc1	none
